Test results: PMC5956897 (Journal of inorganic biochemistry, 2018)

What was measured:
MDA-MB-231 cells [1] = assay: Intracellular ROS detection with DCFH2-DA by flow cytometry; type: cell-based
In short: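 Cells were seeded at 2.0 × 10⁵ per well and incubated overnight. They were treated for 2 h with test compound (50 μM) in phenol-red-free EMEM with 0.1% DMSO; the H₂O₂ control in PBS ran for 10 min. After PBS washes, cells took up DCFH₂-DA (30 μM) in warm PBS. They were detached with trypsin/EDTA, held on ice, and read by flow cytometry (488 nm excitation, 530/30 nm) within 1 h. n=3, mean ± SDM.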

MEL cells = assay: Spectrophotometric hemoglobin quantitation in induced MEL cells; type: cell-based, murine
MDA-MB-231 cells [2] = assay: Cell cycle analysis; type: cell-based; details: MDA-MB-231, 10 μM, 12 h

| Compound | DCF response compared to untreated control (MDA-MB-231 cells [1]; MDA-MB-231, positive control in PBS, 10 min) | effect on hemoglobin production (MEL cells; 0.5 μM or 5 μM, 72 h, without SA) | decrease in intracellular hemoglobin concentrations (MEL cells; 72 h, without SA, statistically significant) | change in intracellular Hb concentrations (MEL cells; with succinylacetone (SA, 1 mM), normalized data) | G0/1 accumulation (cell cycle arrest) (MDA-MB-231 cells [2]) | ROS/RNS levels (DCF fluorescence) compared to untreated control (MDA-MB-231 cells [1]; MDA-MB-231, 50 μM, 2 h) |
| --- | --- | --- | --- | --- | --- | --- |
| OO [H2O2, Hydrogen peroxide] | an order of magnitude higher than that of the untreated control | – | – | – | – | – |
| O=C(N/N=C/c1ccccc1O)c1ccncc1 [SIH, salicyl isonicotinoyl hydrazone] | – | did not have major effects on hemoglobin production | less than 20% | did not result in statistically significant changes | arrest at the G1/S interface | significant decrease of DCF fluorescence |
